According to article PMC11298890 (iScience, 2024):
Where two headings read alike, the source gives them in different places.

Legend:
[1] = system: Plasmodium falciparum 3D7; experiment: Asexual blood stage parasite growth inhibition; type: cell-based; settings: 3D7, 48 h, read-out: Pf-EC50 (ABS), Pf 3D7, 48 h
[2] = target: T1, HsPRS (Homo sapiens, UniProt P07814); experiment: Aminoacylation activity inhibition assay; type: biochemical
T1 sequence (P07814 1007-1512 limits assumed): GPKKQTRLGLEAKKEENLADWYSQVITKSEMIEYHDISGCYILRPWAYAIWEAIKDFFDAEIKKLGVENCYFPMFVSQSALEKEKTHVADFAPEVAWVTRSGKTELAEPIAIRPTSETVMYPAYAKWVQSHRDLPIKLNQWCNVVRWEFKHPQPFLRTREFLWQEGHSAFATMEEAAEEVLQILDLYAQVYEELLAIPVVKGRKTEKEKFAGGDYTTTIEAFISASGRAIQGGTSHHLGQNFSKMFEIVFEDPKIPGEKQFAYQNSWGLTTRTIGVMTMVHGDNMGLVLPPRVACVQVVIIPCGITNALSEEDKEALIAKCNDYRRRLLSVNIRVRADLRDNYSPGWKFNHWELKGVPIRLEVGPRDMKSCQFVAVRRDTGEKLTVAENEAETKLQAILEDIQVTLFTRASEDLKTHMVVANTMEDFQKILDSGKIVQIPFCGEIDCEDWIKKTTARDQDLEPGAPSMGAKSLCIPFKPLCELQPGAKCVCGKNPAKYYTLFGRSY

[3] = target: T1, HsPRS; experiment: Microscale thermophoresis; type: binding; settings: Kd-Hs
Procedure, shortened: (§1)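 Recombinant tag-cleaved PRS (affinity, heparin and gel-filtration purified) labelled on lysines with Red-NHS 2nd-generation dye and held at 100 nM. Kd from MST; two independent replicates.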

[4] = target: T2, PfPRS (Plasmodium falciparum, UniProt Q8I5R7); type: binding; settings: Enzyme:Compound 1:50
T2 sequence (Q8I5R7 250-746 limits assumed): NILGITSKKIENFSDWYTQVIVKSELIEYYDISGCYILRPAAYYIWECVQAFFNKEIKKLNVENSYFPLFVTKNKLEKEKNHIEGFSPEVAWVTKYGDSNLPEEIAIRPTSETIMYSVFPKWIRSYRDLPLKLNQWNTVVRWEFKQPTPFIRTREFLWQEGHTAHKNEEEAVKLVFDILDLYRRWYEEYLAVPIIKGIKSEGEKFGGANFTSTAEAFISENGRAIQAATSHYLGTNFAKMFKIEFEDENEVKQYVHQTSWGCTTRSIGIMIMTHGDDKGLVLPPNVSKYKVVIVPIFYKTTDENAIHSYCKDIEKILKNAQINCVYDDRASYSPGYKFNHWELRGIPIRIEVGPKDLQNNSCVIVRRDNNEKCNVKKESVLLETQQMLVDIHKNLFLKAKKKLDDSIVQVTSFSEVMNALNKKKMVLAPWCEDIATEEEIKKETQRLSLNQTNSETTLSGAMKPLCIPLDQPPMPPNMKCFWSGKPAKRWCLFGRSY

[5] = target: T2, PfPRS; experiment: Microscale thermophoresis; type: binding; settings: for Kd: Kd-Pf
Procedure, shortened: as §1

[6] = target: T1, HsPRS; type: binding
[7] = target: T2, PfPRS; experiment: Aminoacylation activity inhibition assay; type: biochemical
[8] = replicate n = 1, MST, individual replicate 1
[9] = replicate n = 2, MST, individual replicate 2

O=C(CC1NCCCC1O)Cn1cnc2cc(Br)c(Cl)cc2c1=O (centres unmarked) [HFG, Halofuginone]
EC50 [1]: 0.2 nM
IC50 [2]: 10.9 nM
Kd [3, 8]: 42.4 nM
Kd [3, 9]: 61.9 nM
PfPRS melting temperature (Tm) ([4]; in presence of ATP (2 mM)): 87.7 °C
PfPRS melting temperature (Tm) ([4]; in presence of L-pro (2 mM)): 54.7 °C
PfPRS melting temperature (Tm) ([4]; in presence of L-pro + ATP (2 mM)): 86.6 °C
SI-Kd (Hs/Pf) ([5]; Kd-Hs / Kd-Pf): 0.7
Kd [5, 8]: 74.8 nM
Kd [5, 9]: 72.9 nM
HsPRS ΔTm from Apo Tm [6]: 61.4 (11.6) °C
HsPRS melting temperature (Tm) ([6]; enzyme + inhibitor only, no substrate, Enzyme:Compound 1:100): 61.4 (11.6) °C
IC50 [7]: 2.8 nM
SI-IC50 (Hs/Pf) ([7]; IC50 of the human enzyme divided by that of the plasmodium enzyme): 3.9
